≈ marks a conversion by molar mass, not a printed value.

Series [1] has as its system Staphylococcus aureus. The series is described as follows: Antibacterial activity against methicillin-sensitive Staphylococcus aureus ATCC 29213 after 16 to 20 hrs by broth microdilution method. It counts as functional. On the technique in general: Broth dilution looks for growth in wells or tubes with falling amounts of substance.
A short description of series [2]: Plasma protein binding in human by equilibrium dialysis assay. A general note: In equilibrium dialysis free small molecules cross a membrane that holds back macromolecules.
For series [3], the system named is Staphylococcus epidermidis. Briefly: Antibacterial activity against Staphylococcus epidermidis ATCC 35547 after 16 to 20 hrs by broth microdilution method. It counts as functional.
The test system of series [4] is Staphylococcus haemolyticus. Briefly: Antibacterial activity against Staphylococcus haemolyticus ATCC 29970 after 16 to 20 hrs by broth microdilution method. Format: functional.
In a further series the test system is Streptococcus oralis. Briefly: Antibacterial activity against Streptococcus oralis ATCC 9811 after 16 to 20 hrs by broth microdilution method. Format: functional.
The test system of the next series is Streptococcus pyogenes. The series is described as follows: Antibacterial activity against Streptococcus pyogenes ATCC 49399 after 16 to 20 hrs by broth microdilution method. It counts as functional.
In another series the test system is Enterococcus faecium. Briefly: Antibacterial activity against Enterococcus faecium NCTC 7171 after 16 to 20 hrs by broth microdilution method. Format: functional.
Series [5] in a line: Plasma protein binding in human at 10 uM after 6 hrs by equilibrium dialysis assay. Format: ADME, cell-free.
Another series relates to HepG2. Briefly: Cytotoxicity against human HepG2 cells assessed as cell viability after 16 hrs by XTT assay. It counts as cell-based. The conditions noted are these: HepG2, 16 h. The method, boiled down: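 HepG2 cells were run in triplicate in an XTT viability assay. IC50 was derived from the concentration–response data.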
In general terms: Tetrazolium dyes change colour on reduction, which living cells bring about.

In series [6] the test system is Staphylococcus aureus. The series is described as follows: Antibacterial activity against mecA-positive, methicillin/oxacillin/tetracycline-resistant and vancomycin/linezolid susceptible Staphylococcus aureus COL after 16 to 20 hrs by broth microdilution method. Format: functional.
The subject of series [7] is Staphylococcus aureus. The series is described as follows: Antibacterial activity against mecA-positive, ciprofloxacin/gentamicin/oxacillin/penicillin/linezolid-resistant Staphylococcus aureus NRS119 after 16 to 20 hrs by broth microdilution method. Format: functional.
The test system of series [8] is Staphylococcus aureus. The series is described as follows: Antibacterial activity against vancomycin/methicillin-resistant Staphylococcus aureus VRS1 clinical isolate after 16 to 20 hrs by broth microdilution method. Format: functional.

With `Nc1c[nH]nc1-c1nc(-c2ccc(Oc3ccc(F)cc3)cc2)no1`, the MIC (usually the smallest concentration in the dilution series that meets the test's criterion for growth inhibition) against Staphylococcus aureus [1] is 16 mg/L (≈ 47.4 µM).

As for `FC(F)(F)c1ccc(Oc2ccc(-c3noc(-c4nc[nH]n4)n3)cc2)cc1`, the MIC against Staphylococcus aureus [1] was ≥ 128 mg/L.

In turn, `Oc1c(F)cc(-c2nc(-c3ccc(Oc4ccc(C(F)(F)F)cc4)cc3)no2)cc1F` returned an MIC in the series with Staphylococcus aureus [1] of 2 mg/L (≈ 4.6 µM).

Take `Fc1ccc(Oc2ccc(-c3noc(-c4cc[nH]c4)n3)cc2)cc1`: the MIC against Staphylococcus aureus [1] was ≥ 128 mg/L.

As to `NS(=O)(=O)c1ccc(-c2nc(-c3ccc(Oc4ccc(F)cc4)cc3)no2)cc1`, the MIC against Staphylococcus aureus [1] was ≥ 128 mg/L.

As for `O=[N+]([O-])c1c[nH]c(-c2nc(-c3ccc(Oc4ccc(F)cc4)cc3)no2)c1`, in the series on Staphylococcus aureus [1], the MIC was ≥ 128 mg/L.

In the series with Staphylococcus aureus [1], `N#Cc1c[nH]nc1-c1nc(-c2ccc(Oc3ccc(C(F)(F)F)cc3)cc2)no1` showed an MIC of 2 mg/L (≈ 5.03 µM).

In the series with Staphylococcus aureus [1], `Nc1c(F)cc(-c2nc(-c3ccc(Oc4ccccc4)cc3)no2)cc1F` came in with an MIC of 8 mg/L (≈ 21.9 µM).

Consider `c1ccc(Oc2ccc(-c3noc(-c4ccc5[nH]ccc5c4)n3)cc2)cc1`, for which the MIC in the series on Staphylococcus aureus [1] is 2 mg/L (≈ 5.66 µM).

On to `CCCCCCCCCC(=O)N[C@@H](Cc1c[nH]c2ccccc12)C(=O)N[C@H](CC(N)=O)C(=O)N[C@@H](CC(=O)O)C(=O)N[C@@H]1C(=O)NCC(=O)N[C@@H](CCCN)C(=O)N[C@@H](CC(=O)O)C(=O)N[C@H](C)C(=O)N[C@@H](CC(=O)O)C(=O)NCC(=O)N[C@H](CO)C(=O)N[C@@H]([C@H](C)CC(=O)O)C(=O)N[C@@H](CC(=O)c2ccccc2N)C(=O)O[C@@H]1C`, for which the unbound share (fraction unbound) (usually free concentration divided by total concentration) in series [2] was < 0.09.

Consider `Nc1cncc(-c2nc(-c3ccc(Oc4ccc(F)cc4)cc3)no2)c1`, for which the MIC with Staphylococcus aureus [1] was ≥ 128 mg/L.

Regarding `COc1cc(-c2nc(-c3ccc(Oc4ccc(C(F)(F)F)cc4)cc3)no2)ccc1O`, in the series with Staphylococcus aureus [1], the MIC is ≥ 128 mg/L.

`c1ccc(Oc2ccc(-c3noc(-c4ccc5[nH]ncc5c4)n3)cc2)cc1`: the MIC against Staphylococcus aureus [1] was ≥ 128 mg/L.

As for `FC(F)(F)c1ccc(Oc2ccc(-c3noc(-c4cc[nH]n4)n3)cc2)cc1`, the MIC against Staphylococcus aureus [1] was ≥ 128 mg/L.

As to `CC(C)(C)OC(=O)N1CCC(Nc2c[nH]nc2-c2nc(-c3ccc(Oc4ccc(C(F)(F)F)cc4)cc3)no2)CC1`, the minimum inhibitory concentration (MIC) in the series on Staphylococcus aureus [1] was ≥ 128 mg/L.

`FC(F)(F)c1ccc(Oc2ccc(-c3noc(-c4c[nH]cn4)n3)cc2)cc1`: the MIC was 32 mg/L (≈ 86 µM) in series [3]; 16 mg/L (≈ 43 µM) in series [4]; > 128 mg/L against Streptococcus oralis; 128 mg/L (≈ 344 µM) with Streptococcus pyogenes; 8 mg/L (≈ 21.5 µM) in the series on Enterococcus faecium; 2 mg/L (≈ 5.37 µM) in the series with Staphylococcus aureus [1]. The MIC stood at 32 mg/L (≈ 86 µM) in the series on Staphylococcus aureus [6], 4 mg/L (≈ 10.7 µM) with Staphylococcus aureus [7] and 1 mg/L (≈ 2.69 µM) against Staphylococcus aureus [8]. In addition, the PPB in [5] is 93.5%. Further, the IC50 (commonly the concentration needed to halve the response being measured) in the series on HepG2 was 31.5 mg/L (≈ 84.6 µM).

Source of the values: ChEMBL document CHEMBL3407479, “Structure-activity relationship for the oxadiazole class of antibiotics” (J Med Chem, 2015).
